Each structure is given as a SMILES string. Activity calls are given as the source filed them. No cut-off for these calls is given here.

The nature of data set [1]: Ratio of unbound drug level in brain of C57BL/6J/129SvEV mouse model of Gaucher's disease at 90 mg/kg, ip administered once daily for 14 days measured 1 hr post-last dose to EC50 for inhibition of acid ceramidase in Krabbe's disease patient-derived primary fibroblasts. The format is organism-based. Conditions: in vivo. In a few lines:
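Gaucher-model 4L;C* mice (N = 4–8, mixed sexes) got 30 or 90 mg kg–1 i.p. once daily for 14 days from postnatal day 5 and were sacrificed 1 h after the day-14 dose. Compound levels were measured in plasma and brain, and unbound brain level came from brain fraction unbound (two technical replicates). The reference EC50 was from Krabbe patient primary fibroblasts incubated 2 h across concentrations (two independent experiments, duplicates).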

The target of another data set is T1, Acid ceramidase (Homo sapiens, UniProt Q13510).
T1 sequence (Q13510 whole entry): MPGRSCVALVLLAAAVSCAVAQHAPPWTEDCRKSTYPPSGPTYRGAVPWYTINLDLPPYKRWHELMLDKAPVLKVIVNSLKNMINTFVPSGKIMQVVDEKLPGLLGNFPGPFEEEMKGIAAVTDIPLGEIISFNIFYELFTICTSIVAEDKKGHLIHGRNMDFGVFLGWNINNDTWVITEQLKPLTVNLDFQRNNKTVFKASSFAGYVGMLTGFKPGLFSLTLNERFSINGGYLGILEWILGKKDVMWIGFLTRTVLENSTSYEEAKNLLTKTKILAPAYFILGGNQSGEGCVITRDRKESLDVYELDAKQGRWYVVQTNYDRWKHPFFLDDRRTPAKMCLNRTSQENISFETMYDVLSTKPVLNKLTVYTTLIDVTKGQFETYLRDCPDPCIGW
The data set is described as follows: Time-dependent inhibition of human acid ceramidase expressed in HEK293 cells using Rbm14-12 as substrate by fluorescence assay. The format is cell-based. In a few lines: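 hAC-enriched lysates with fluorogenic substrate Rbm 14-12; vehicle 1% DMSO; time-dependent inhibition analysed for ki/KI and ki; two independent experiments, each in two technical replicates.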

Data set [2] in a line: Unbound plasma concentration in twitcher mouse model of Krabbe's disease at 90 mg/kg, ip administered once daily for 20 days measured 1 hr post-last dose. The format is ADME, organism-based. Conditions: in vivo. In a few lines: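 Twitcher mice dosed i.p. once daily for 20 days, sacrificed 1 h after last dose (day 20); drug measured in plasma and brain; unbound levels from unbound fractions (mean of two technical replicates); N = 3 males + 3 females per group.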

The nature of data set [3]: Ratio of unbound drug level in brain of twitcher mouse model of Krabbe's disease at 90 mg/kg,ip administered once daily for 20 days measured 1 hr post-last dose to EC50 for inhibition of acid ceramidase in Krabbe's disease patient-derived primary fibroblasts. The data set is classed as organism-based. To be noted: in vivo. In a few lines:
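Twitcher mice (3 males + 3 females per group) got 30 or 90 mg kg–1 i.p. once daily for 20 days from postnatal day 10 and were sacrificed 1 h after the day-20 dose. Plasma and brain levels were measured, and unbound brain level came from brain fraction unbound (two technical replicates). The EC50 was from Krabbe patient primary fibroblasts exposed 2 h to a concentration series (two independent experiments, duplicates).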

The target of data set [4] is T2, Acid ceramidase (Homo sapiens) (UniProt Q13510).
T2 sequence (whole entry): T1 sequence (Q13510 whole entry)
The data set is described as follows: Inhibition of acid ceramidase in human SH-SY5Y cells assessed as change in intracellular accumulation of SM (d18:1/16:0) at 10 uM measured up to 6 hrs by LC/MS analysis. The format is cell-based. In a few lines:
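Human neuroblastoma SH-SY5Y cells incubated with compound at 10 μM for 30 min, 1 h, 3 h and 6 h; AC activity by LC/MS-based activity assay; Cer (d18:0/16:0), Cer (d18:1/16:0), sphingosine, SM (d18:1/16:0) and HexCer (d18:1/16:0) quantified by LC/MS.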

Data set [5] deals with T2, Acid ceramidase (Homo sapiens). Kind of data set: Inhibition of acid ceramidase in human SH-SY5Y cells assessed as change in intracellular accumulation of SM (d18:1/16:0) up to 10 uM measured after 3 hrs by LC/MS analysis. The format is cell-based. In a few lines:
(§1)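 SH-SY5Y neuroblastoma cells exposed 3 h to 1, 2.5, 5 and 10 μM; AC activity by LC/MS-based assay; ceramide species, sphingosine, SM and HexCer (d18:1/16:0) quantified by LC/MS; means ± S.E.M. of at least six determinations, experiment repeated twice.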

The target in data set [6] is T3, Sphingomyelin phosphodiesterase (Homo sapiens) (UniProt P17405).
T3 sequence (whole entry): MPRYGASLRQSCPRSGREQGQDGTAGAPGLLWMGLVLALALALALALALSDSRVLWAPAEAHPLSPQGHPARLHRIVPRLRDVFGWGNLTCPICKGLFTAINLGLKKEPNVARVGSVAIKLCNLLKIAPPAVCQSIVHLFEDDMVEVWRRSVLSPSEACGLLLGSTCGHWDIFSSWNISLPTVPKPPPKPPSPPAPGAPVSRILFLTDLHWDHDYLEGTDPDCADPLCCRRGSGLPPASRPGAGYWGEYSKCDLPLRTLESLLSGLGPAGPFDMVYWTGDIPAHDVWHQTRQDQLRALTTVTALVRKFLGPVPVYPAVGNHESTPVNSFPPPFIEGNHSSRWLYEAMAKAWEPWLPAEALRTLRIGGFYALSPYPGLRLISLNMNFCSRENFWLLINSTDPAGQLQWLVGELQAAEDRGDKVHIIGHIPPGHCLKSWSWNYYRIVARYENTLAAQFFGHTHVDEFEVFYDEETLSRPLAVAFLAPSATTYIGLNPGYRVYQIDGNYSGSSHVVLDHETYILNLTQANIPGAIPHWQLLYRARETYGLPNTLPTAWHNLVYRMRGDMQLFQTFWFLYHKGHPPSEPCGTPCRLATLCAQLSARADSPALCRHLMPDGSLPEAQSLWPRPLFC
The data set is described as follows: Inhibition of human full length ASM at 1 to 10 uM using HMU-PC as fluorogenic substrate incubated for 45 mins by fluorescence based assay.

Data set [7] deals with T2, Acid ceramidase (Homo sapiens). Kind of data set: Inhibition of acid ceramidase in human SH-SY5Y cells assessed as change in intracellular accumulation of HexCer (d18:1/16:0) up to 10 uM measured after 3 hrs by LC/MS analysis. The data set is classed as cell-based. In a few lines: as §1
In data set [8] the target is T4, Lysosomal acid glucosylceramidase (Homo sapiens) (UniProt P04062).
T4 sequence (whole entry): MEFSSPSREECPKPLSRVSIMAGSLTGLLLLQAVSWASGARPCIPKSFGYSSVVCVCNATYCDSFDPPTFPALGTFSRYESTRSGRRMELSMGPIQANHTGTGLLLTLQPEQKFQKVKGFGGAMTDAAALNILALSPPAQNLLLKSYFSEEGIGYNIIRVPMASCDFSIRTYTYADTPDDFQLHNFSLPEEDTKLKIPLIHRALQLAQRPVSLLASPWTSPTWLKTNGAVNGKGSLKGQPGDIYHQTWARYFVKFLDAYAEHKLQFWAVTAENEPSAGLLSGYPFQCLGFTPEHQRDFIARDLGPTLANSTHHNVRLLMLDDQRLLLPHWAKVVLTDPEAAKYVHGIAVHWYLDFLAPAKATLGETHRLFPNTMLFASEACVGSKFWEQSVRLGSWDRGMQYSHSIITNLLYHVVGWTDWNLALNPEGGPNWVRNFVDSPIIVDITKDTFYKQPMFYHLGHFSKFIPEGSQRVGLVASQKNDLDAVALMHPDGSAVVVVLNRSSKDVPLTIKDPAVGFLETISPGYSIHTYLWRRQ
The data set is described as follows: Inhibition of human full length GCase at 1 to 10 uM using 4-MUG as fluorogenic substrate incubated for 15 mins by fluorescence based assay.

Usually kinact stands for the maximal first-order rate at which the target is inactivated. As for `CC(C)CNC(=O)n1c(=O)oc2cc(C3CCN(C)CC3)ccc21`, the Ratio was found to be 6.4 in [1] and 5.2 in data set [3]. For the same compound, the kinact at Acid ceramidase turned out to be 0.15 min⁻¹. Further, the “Cp(f)” value in [2] amounted to 520 nM. For the same compound, the inhibition entry in data set [4], in data set [5], in data set [6], in data set [7] and in data set [8] was “inactive” each time.

Source of the values: ChEMBL document CHEMBL4342473, “Lead Optimization of Benzoxazolone Carboxamides as Orally Bioavailable and CNS Penetrant Acid Ceramidase Inhibitors” (J Med Chem, 2020).
